# Results published in ChEMBL document CHEMBL2040734, “Benzothiazoles: search for anticancer agents” (2012).
# Key:
# Assay type in all cases: functional
# [1] = test system: EKVX; assay: Cytotoxicity against human EKVX cells assessed as cell growth at 0.1 uM after 48 hrs by sulforhodamine B assay; conditions: read-out: Activity
# Summary of the method: (§1)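 Five-dose NCI panel run at 0.01, 0.1, 1, 10 and 100 µM. Cells were in RPMI 1640 with 5% FBS and 2 mM L-glutamine, seeded at 5000–40,000 cells/well and pre-incubated 24 h. Drug was diluted from a DMSO stock into medium with 50 µg/ml gentamicin. Exposure was 48 h at 37 °C, 5% CO2. Cells were fixed with cold TCA and stained with 0.4% SRB, read at 515 nm. Percent growth came from time-zero, control and test absorbances.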
# [2] = test system: U-251; assay: Cytotoxicity against human U251 cells assessed as cell growth at 10 '-5 M after 48 hrs by sulforhodamine B assay; conditions: U-251, 48 h, read-out: Activity
# [3] = test system: OVCAR-4; assay: Cytotoxicity against human OVCAR4 cells assessed as cell growth at 0.1 uM after 48 hrs by sulforhodamine B assay; conditions: OVCAR-4, 48 h, read-out: Activity
# [4] = test system: NCI-H460; assay: Cytotoxicity against human NCI-H460 cells assessed as cell growth at 1 uM after 48 hrs by sulforhodamine B assay; conditions: NCI-H460, 48 h, read-out: Activity
# [5] = test system: A498; assay: Cytotoxicity against human A498 cells assessed as cell growth at 1 uM after 48 hrs by sulforhodamine B assay; conditions: A498, 48 h, read-out: Activity
# Summary of the method: (§2)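 NCI-60 five-dose screen. Cells were grown in RPMI 1640 with 5% FBS and 2 mM L-glutamine and preincubated 24 h. Compound (DMSO stock) was tested at 0.01, 0.1, 1, 10 and 100 µM for 48 h at 37 °C. Cells were fixed in situ with cold TCA (final 10%) and stained with 0.4% SRB. A515 was read, and percent growth was calculated against time-zero and control plates.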
# [6] = test system: LOX IMVI; assay: Cytotoxicity against human LOXIMVI cells assessed as cell growth at 1 uM after 48 hrs by sulforhodamine B assay; conditions: read-out: Activity
# [7] = test system: KM12; assay: Growth inhibition of human KM12 cells after 48 hrs by sulforhodamine B assay; conditions: KM12, 48 h; for CC50: read-out: LC50 (the source's name)
# Summary of the method: (§3)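 Adherent NCI-60 lines were grown in RPMI 1640 with 5% FBS and 2 mM L-glutamine, plated at 5000–40,000 cells/well and preincubated 24 h. They were then exposed to five concentrations (0.01–100 µM, from a DMSO stock) for 48 h at 37 °C, 5% CO2. Cells were fixed with cold TCA (10% final, 60 min, 4 °C) and stained with 0.4% SRB. Dye was solubilized in 10 mM Tris base and A515 read. GI50 was derived from time-zero, control and treated absorbances.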
# [8] = test system: NCI-H322M; assay: Cytotoxicity against human NCI-H322M cells assessed as cell growth at 1 uM after 48 hrs by sulforhodamine B assay; conditions: read-out: Activity
# [9] = test system: RXF 393; assay: Cytotoxicity against human RXF393 cells assessed as cell growth at 1 uM after 48 hrs by sulforhodamine B assay; conditions: RXF 393, 48 h, read-out: Activity
# [10] = test system: SR; assay: Growth inhibition of human SR cells after 48 hrs by sulforhodamine B assay; conditions: for CC50: read-out: LC50 (the source's name)
# Summary of the method: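 Leukemia suspension lines were grown in RPMI 1640 with 5% FBS and 2 mM L-glutamine and plated at 5000–40,000 cells/well with 24 h preincubation. They were treated at 0.01, 0.1, 1, 10 and 100 µM (DMSO stock) for 48 h at 37 °C. Settled cells were fixed with 80% TCA (16% final) and stained with 0.4% SRB in 1% acetic acid, then read at 515 nm. GI50 was calculated against time-zero and control wells.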
# [11] = test system: SF-539; assay: Cytotoxicity against human SF539 cells assessed as cell growth at 1 uM after 48 hrs by sulforhodamine B assay; conditions: SF-539, 48 h, read-out: Activity
# [12] = test system: NCI-H522; assay: Cytotoxicity against human NCI-H522 cells assessed as cell growth at 0.01 uM after 48 hrs by sulforhodamine B assay; conditions: NCI-H522, 48 h, read-out: Activity
# [13] = test system: NCI-H226; assay: Cytotoxicity against human NCI-H226 cells assessed as cell growth at 10 '-5 M after 48 hrs by sulforhodamine B assay; conditions: NCI-H226, 48 h, read-out: Activity
# [14] = test system: OVCAR-8; assay: Cytotoxicity against human OVCAR8 cells assessed as cell growth at 100 uM after 48 hrs by sulforhodamine B assay; conditions: OVCAR-8, 48 h, read-out: Activity
# [15] = test system: MOLT-4; assay: Cytotoxicity against human MOLT4 cells assessed as cell growth at 10 uM after 48 hrs by sulforhodamine B assay; conditions: MOLT-4, 48 h, read-out: Activity
# [16] = test system: HOP-62; assay: Cytotoxicity against human HOP62 cells assessed as cell growth at 10 uM after 48 hrs by sulforhodamine B assay; conditions: HOP-62, 48 h, read-out: Activity; summary of the method: as §1
# [17] = test system: A498; assay: Cytotoxicity against human A498 cells assessed as cell growth at 0.01 uM after 48 hrs by sulforhodamine B assay; conditions: A498, 48 h, read-out: Activity; summary of the method: as §2
# [18] = test system: BT-549; assay: Cytotoxicity against human BT549 cells assessed as cell growth at 10 '-5 M after 48 hrs by sulforhodamine B assay; conditions: BT-549, 48 h, read-out: Activity
# Summary of the method: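 Primary NCI-60 single-dose screen at 10 µM. Cells were grown in RPMI 1640 with 5% FBS and 2 mM L-glutamine and plated 24 h before drug addition. Compound was solubilized in DMSO, then exposed for 48 h at 37 °C under 5% CO2. Cells were TCA-fixed and stained with SRB, and absorbance was read at 515 nm. Growth was expressed relative to time-zero and untreated controls.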
# [19] = test system: UACC-257; assay: Cytotoxicity against human UACC257 cells assessed as cell growth at 0.1 uM after 48 hrs by sulforhodamine B assay; conditions: UACC-257, 48 h, read-out: Activity
# [20] = test system: NCI-H226; assay: Cytotoxicity against human NCI-H226 cells assessed as cell growth at 10 uM after 48 hrs by sulforhodamine B assay; conditions: NCI-H226, 48 h, read-out: Activity
# [21] = test system: NCI-H226; assay: Cytotoxicity against human NCI-H226 cells assessed as cell growth at 0.1 uM after 48 hrs by sulforhodamine B assay; conditions: NCI-H226, 48 h, read-out: Activity
# [22] = test system: NCI-H226; assay: Cytotoxicity against human NCI-H226 cells assessed as cell growth at 1 uM after 48 hrs by sulforhodamine B assay; conditions: NCI-H226, 48 h, read-out: Activity
# [23] = test system: HOP-92; assay: Growth inhibition of human HOP92 cells after 48 hrs by sulforhodamine B assay; conditions: HOP-92, 48 h; summary of the method: as §3
# [24] = test system: NCI-H226; assay: Cytotoxicity against human NCI-H226 cells assessed as cell growth at 100 uM after 48 hrs by sulforhodamine B assay; conditions: NCI-H226, 48 h, read-out: Activity
Structure (SMILES),growth at 0.1 µM [1] [%],growth at 0.1 µM [3] [%],growth at 1 µM [4] [%],growth at 1 µM [5] [%],growth at 1 µM [6] [%],GI50 [7] [µM],TGI [7] [µM],CC50 [7] [µM],growth at 1 µM [8] [%],growth at 1 µM [9] [%],GI50 [10] [µM],TGI [10] [µM],CC50 [10] [µM],growth at 1 µM [11] [%],growth at 0.01 µM [12] [%],growth at 10 µM [13] [%],growth at 100 µM [14] [%],growth at 10 µM [15] [%],growth at 10 µM [16] [%],growth at 0.01 µM [17] [%],further results
Cc1ccc2nc(Nc3c(C)cccc3C)sc2c1,89,89,81,53,62,1.55,> 100,> 100,91,52,0.412,> 100,> 100,76,85,69.7,45,56,39,75,growth at 10 µM [2]: 34%; growth at 10 µM [18]: 37.1%; growth at 0.1 µM [19]: 99%
Clc1cccc(Cl)c1Nc1nc2cccc(Cl)c2s1,82,83,67,26,55,1.2,2.48,5.15,76,45,1.03,3.24,> 100,77,88,-40.8,-35,-38,-93,85,growth at 10 µM [20]: -83%; growth at 0.1 µM [21]: 45%; growth at 1 µM [22]: -9%; GI50 [23]: 0.0718 µM; TGI [23]: 0.69 µM; CC50 ([23]; read-out: LC50 (the source's name)): 3.61 µM; growth at 100 µM [24]: -72%; growth at 10 µM [18]: -67.8%; growth at 0.1 µM [19]: 101%
